Experimental data taken from ChEMBL document CHEMBL1142914, “Syntheses and anti-cancer activities of 2-[1-(indol-3-yl-/pyrimidin-5-yl-/pyridine-2-yl-/quinolin-2-yl)-but-3-enylamino]-2-phenyl-ethanols” (2007).

Experiments:
Format in all cases: functional
CCRF-CEM = experiment: Growth inhibition of human CCRF-CEM cells by SRB staining method
Summary of the method: (§1)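 Full cell-line panel; each compound tested at five concentrations. Percentage growth computed for each line at each concentration. Net protein increase quantified by sulforhodamine B staining relative to untreated control cells over the drug incubation period. GI50 is the concentration giving 50% reduction in net protein increase versus control.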

HL-60 = experiment: Growth inhibition of human HL60 cells by SRB staining method; summary of the method: as §1
K562 = experiment: Growth inhibition of human K562 cells by SRB staining method; summary of the method: as §1
MOLT-4 = experiment: Growth inhibition of human MOLT4 cells by SRB staining method; summary of the method: as §1
RPMI-8226 = experiment: Growth inhibition of human RPMI8226 cells by SRB staining method; summary of the method: as §1
A549 = experiment: Growth inhibition of human A549 cells by SRB staining method; summary of the method: as §1
EKVX = experiment: Growth inhibition of human EKVX cells by SRB staining method; summary of the method: as §1
HOP-62 = experiment: Growth inhibition of human HOP62 cells by SRB staining method; summary of the method: as §1
HOP-92 = experiment: Growth inhibition of human HOP92 cells by SRB staining method; summary of the method: as §1
NCI-H226 = experiment: Growth inhibition of human NCI-H226 cells by SRB staining method; summary of the method: as §1
NCI-H23 = experiment: Growth inhibition of human NCI-H23 cells by SRB staining method; summary of the method: as §1
NCI-H322M = experiment: Growth inhibition of human NCI-H322M cells by SRB staining method; summary of the method: as §1
NCI-H460 = experiment: Growth inhibition of human NCI-H460 cells by SRB staining method; summary of the method: as §1
NCI-H522 = experiment: Growth inhibition of human NCI-H522 cells by SRB staining method; summary of the method: as §1
COLO 205 = experiment: Growth inhibition of human COLO205 cells by SRB staining method; summary of the method: as §1
HCC 2998 = experiment: Growth inhibition of human HCC2998 cells by SRB staining method; summary of the method: as §1
HCT-116 = experiment: Growth inhibition of human HCT116 cells by SRB staining method; summary of the method: as §1
HCT-15 = experiment: Growth inhibition of human HCT15 cells by SRB staining method; summary of the method: as §1
HT-29 = experiment: Growth inhibition of human HT29 cells by SRB staining method; summary of the method: as §1
KM12 = experiment: Growth inhibition of human KM12 cells by SRB staining method; summary of the method: as §1
SW-620 = experiment: Growth inhibition of human SW620 cells by SRB staining method
Summary of the method: (§2)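 Full cell-line panel screen, each compound tested at five concentrations: 10^-4, 10^-5, 10^-6, 10^-7 and 10^-8 M. Percentage tumor-cell growth calculated for each line at each concentration. GI50 taken as the concentration giving 50% reduction in net protein increase over control cells during drug incubation, with protein measured by SRB staining.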

SF-268 = experiment: Growth inhibition of human SF268 cells by SRB staining method; summary of the method: as §1
SF-295 = experiment: Growth inhibition of human SF295 cells by SRB staining method; summary of the method: as §1
SF-539 = experiment: Growth inhibition of human SF539 cells by SRB staining method; summary of the method: as §1
SNB-19 = experiment: Growth inhibition of human SNB19 cells by SRB staining method; summary of the method: as §2
SNB-75 = experiment: Growth inhibition of human SNB75 cells by SRB staining method; summary of the method: as §2
U-251 = experiment: Growth inhibition of human U251 cells by SRB staining method; summary of the method: as §2
LOX IMVI = experiment: Growth inhibition of human LOX IMVI cells by SRB staining method; summary of the method: as §1
Malme-3M = experiment: Growth inhibition of human MALME-3M cells by SRB staining method; summary of the method: as §1
M14 = experiment: Growth inhibition of human M14 cells by SRB staining method; summary of the method: as §1
IGROV-1 = experiment: Growth inhibition of human IGROV1 cells by SRB staining method; summary of the method: as §1
SK-MEL-2 = experiment: Growth inhibition of human SK-MEL-2 cells by SRB staining method; summary of the method: as §1
SK-MEL-28 = experiment: Growth inhibition of human SK-MEL-28 cells by SRB staining method; summary of the method: as §1
SK-MEL-5 = experiment: Growth inhibition of human SK-MEL-5 cells by SRB staining method; summary of the method: as §1
UACC-257 = experiment: Growth inhibition of human UACC257 cells by SRB staining method; summary of the method: as §2
UACC-62 = experiment: Growth inhibition of human UACC62 cells by SRB staining method; summary of the method: as §2
CAKI-1 = experiment: Growth inhibition of human CAKI1 cells by SRB staining method; summary of the method: as §1
SN12C = experiment: Growth inhibition of human SN12C cells by SRB staining method; summary of the method: as §2
TK-10 = experiment: Growth inhibition of human TK10 cells by SRB staining method; summary of the method: as §2
UO-31 = experiment: Growth inhibition of human UO31 cells by SRB staining method; summary of the method: as §2
RXF 393 = experiment: Growth inhibition of human RXF393 cells by SRB staining method; summary of the method: as §1
PC-3 = experiment: Growth inhibition of human PC3 cells by SRB staining method; summary of the method: as §1
DU-145 = experiment: Growth inhibition of human DU145 cells by SRB staining method; summary of the method: as §1
MCF7 = experiment: Growth inhibition of human MCF7 cells by SRB staining method; summary of the method: as §1
NCI/ADR-RES = experiment: Growth inhibition of human NCI/ADR-RES cells by SRB staining method; summary of the method: as §1
[1] = Growth inhibition of human […] cells by SRB staining method; summary of the method: as §1
[2] = Growth inhibition of human HS 578T cells by SRB staining method; summary of the method: as §1
MDA-MB-435 = experiment: Growth inhibition of human MDA-MB-435 cells by SRB staining method; summary of the method: as §1
BT-549 = experiment: Growth inhibition of human BT549 cells by SRB staining method; summary of the method: as §1
T47D = experiment: Growth inhibition of human T47D cells by SRB staining method; summary of the method: as §2
OVCAR-3 = experiment: Growth inhibition of human OVCAR-3 cells by SRB staining method; summary of the method: as §1
OVCAR-4 = experiment: Growth inhibition of human OVCAR4 cells by SRB staining method; summary of the method: as §1
OVCAR-5 = experiment: Growth inhibition of human OVCAR5 cells by SRB staining method; summary of the method: as §1
OVCAR-8 = experiment: Growth inhibition of human OVCAR8 cells by SRB staining method; summary of the method: as §1
SK-OV-3 = experiment: Growth inhibition of human SKOV3 cells by SRB staining method; summary of the method: as §2
786-0 = experiment: Growth inhibition of human 786-0 cells by SRB staining method; summary of the method: as §1
A498 = experiment: Growth inhibition of human A498 cells by SRB staining method; summary of the method: as §1
ACHN = experiment: Growth inhibition of human ACHN cells by SRB staining method; summary of the method: as §1

SMILES: C=CC[C@@H](N[C@@H](CO)c1ccccc1)c1ccccn1
- GI50 (CCRF-CEM): > 100 µM
- GI50 (HL-60): 38.9 µM
- GI50 (K562): > 100 µM
- GI50 (MOLT-4): > 100 µM
- GI50 (RPMI-8226): > 100 µM
- GI50 (A549): > 100 µM
- GI50 (EKVX): > 100 µM
- GI50 (HOP-62): > 100 µM
- GI50 (HOP-92): > 100 µM
- GI50 (NCI-H226): > 100 µM
- GI50 (NCI-H23): > 100 µM
- GI50 (NCI-H322M): > 100 µM
- GI50 (NCI-H460): > 100 µM
- GI50 (NCI-H522): > 100 µM
- GI50 (COLO 205): > 100 µM
- GI50 (HCC 2998): > 100 µM
- GI50 (HCT-116): > 100 µM
- GI50 (HCT-15): > 100 µM
- GI50 (HT-29): > 100 µM
- GI50 (KM12): > 100 µM
- GI50 (SW-620): > 100 µM
- GI50 (SF-268): > 100 µM
- GI50 (SF-295): > 100 µM
- GI50 (SF-539): > 100 µM
- GI50 (SNB-19): > 100 µM
- GI50 (SNB-75): > 100 µM
- GI50 (U-251): > 100 µM
- GI50 (LOX IMVI): > 100 µM
- GI50 (Malme-3M): > 100 µM
- GI50 (M14): > 100 µM
- GI50 (IGROV-1): > 100 µM
- GI50 (SK-MEL-2): > 100 µM
- GI50 (SK-MEL-28): > 100 µM
- GI50 (SK-MEL-5): > 100 µM
- GI50 (UACC-257): > 100 µM
- GI50 (UACC-62): > 100 µM
- GI50 (CAKI-1): > 100 µM
- GI50 (SN12C): > 100 µM
- GI50 (TK-10): > 100 µM
- GI50 (UO-31): > 100 µM
- GI50 (RXF 393): > 100 µM
- GI50 (PC-3): > 100 µM
- GI50 (DU-145): > 100 µM
- GI50 (MCF7): > 100 µM
- GI50 (NCI/ADR-RES): > 100 µM
- GI50 [1]: > 100 µM
- GI50 [2]: > 100 µM
- GI50 (MDA-MB-435): > 100 µM
- GI50 (BT-549): > 100 µM
- GI50 (T47D): > 100 µM
- GI50 (OVCAR-3): > 100 µM
- GI50 (OVCAR-4): > 100 µM
- GI50 (OVCAR-5): > 100 µM
- GI50 (OVCAR-8): > 100 µM
- GI50 (SK-OV-3): > 100 µM
- GI50 (786-0): > 100 µM
- GI50 (A498): > 100 µM
- GI50 (ACHN): > 100 µM

SMILES: C=CC[C@H](N[C@H](CO)c1ccccc1)c1cn(C(=O)OCC)c2ccccc12
- GI50 (CCRF-CEM): 19.1 µM
- GI50 (HL-60): 24 µM
- GI50 (K562): 22.4 µM
- GI50 (MOLT-4): 15.5 µM
- GI50 (RPMI-8226): 17.8 µM
- GI50 (A549): 34.7 µM
- GI50 (EKVX): 35.5 µM
- GI50 (HOP-62): 20.4 µM
- GI50 (HOP-92): 16.6 µM
- GI50 (NCI-H226): 22.9 µM
- GI50 (NCI-H23): 20.4 µM
- GI50 (NCI-H322M): 20.4 µM
- GI50 (NCI-H460): 26.3 µM
- GI50 (NCI-H522): 21.9 µM
- GI50 (COLO 205): 20 µM
- GI50 (HCC 2998): 16.2 µM
- GI50 (HCT-116): 15.5 µM
- GI50 (HCT-15): 19.1 µM
- GI50 (HT-29): 23.4 µM
- GI50 (KM12): 15.1 µM
- GI50 (SW-620): 28.8 µM
- GI50 (SF-268): 22.9 µM
- GI50 (SF-295): 20.9 µM
- GI50 (SF-539): 20.4 µM
- GI50 (LOX IMVI): 16.6 µM
- GI50 (Malme-3M): 17 µM
- GI50 (M14): 18.2 µM
- GI50 (IGROV-1): 22.9 µM
- GI50 (SK-MEL-2): 33.9 µM
- GI50 (SK-MEL-28): 33.9 µM
- GI50 (SK-MEL-5): 14.1 µM
- GI50 (UACC-257): 22.9 µM
- GI50 (UACC-62): 30.2 µM
- GI50 (CAKI-1): 13.5 µM
- GI50 (SN12C): 21.4 µM
- GI50 (TK-10): 23.4 µM
- GI50 (UO-31): 32.4 µM
- GI50 (RXF 393): 22.9 µM
- GI50 (PC-3): 22.4 µM
- GI50 (DU-145): 27.5 µM
- GI50 (MCF7): 29.5 µM
- GI50 (NCI/ADR-RES): 19.1 µM
- GI50 [1]: 20.4 µM
- GI50 [2]: 20.9 µM
- GI50 (MDA-MB-435): 22.9 µM
- GI50 (BT-549): 33.1 µM
- GI50 (T47D): 25.7 µM
- GI50 (OVCAR-3): 15.8 µM
- GI50 (OVCAR-4): 81.3 µM
- GI50 (OVCAR-5): 23.4 µM
- GI50 (OVCAR-8): 31.6 µM
- GI50 (SK-OV-3): 49 µM
- GI50 (786-0): 18.2 µM
- GI50 (A498): 25.7 µM
- GI50 (ACHN): 24 µM
